For experiment [1], the system named is Flavobacterium columnare. The experiment can be described thus: Bactericidal activity against Flavobacterium columnare FC-G1 incubated for 24 hrs followed by re-plating on nutrient agar and measured after overnight incubation by two fold serial dilution method. Conditions: FC-G1, 24 h. The experiment is classed as functional. The gist of the method:
(§1)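 After the MIC read, 100 µl from every tube without visible growth was spread on nutrient agar lacking compound. Plates were incubated overnight at 28 ± 1 °C. MBC was taken as the lowest concentration killing >99.9% of the initial population, seen as no growth on agar.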

Experiment [2] can be described thus: Inhibition of Escherichia coli ATCC 35150 FabI in presence of t-O-NAC and NADH up to 1 min by spectrophotometric analysis. A digest of the protocol:
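Recombinant His-tagged FabI, expressed in E. coli BL21(DE3) and purified on Ni-NTA, was used at 20 µL of 100 µg/mL stock in 0.1 M PBS-DTT. Compounds were tested at 128-1 µM with 10 µL of 4 mM t-O-NAC, and 20 µL of 2 mM NADH started the reaction. NADH oxidation was followed at 340 nm for 1 min. IC50 came from dose-response plots.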

The test system of experiment [3] is Escherichia coli. The experiment in a line: Bactericidal activity against Escherichia coli ATCC 35150 incubated for 24 hrs followed by re-plating on nutrient agar and measured after overnight incubation by two fold serial dilution method. The experiment is classed as functional. Conditions: ATCC 35150, 24 h. A digest of the protocol:
as §1

Experiment [4] relates to Staphylococcus aureus. The experiment can be described thus: Bactericidal activity against Staphylococcus aureus ATCC 29213 incubated for 24 hrs followed by re-plating on nutrient agar and measured after overnight incubation by two fold serial dilution method. The experiment is classed as functional. Conditions: ATCC 29213, 24 h. The gist of the method: as §1
In experiment [5] the target is T1, Enoyl-(Acyl-carrier-protein) reductase II (Streptococcus agalactiae serotype V (strain ATCC BAA-611 / 2603 V/R), UniProt Q8E1K8).
T1 sequence (Q8E1K8 whole entry): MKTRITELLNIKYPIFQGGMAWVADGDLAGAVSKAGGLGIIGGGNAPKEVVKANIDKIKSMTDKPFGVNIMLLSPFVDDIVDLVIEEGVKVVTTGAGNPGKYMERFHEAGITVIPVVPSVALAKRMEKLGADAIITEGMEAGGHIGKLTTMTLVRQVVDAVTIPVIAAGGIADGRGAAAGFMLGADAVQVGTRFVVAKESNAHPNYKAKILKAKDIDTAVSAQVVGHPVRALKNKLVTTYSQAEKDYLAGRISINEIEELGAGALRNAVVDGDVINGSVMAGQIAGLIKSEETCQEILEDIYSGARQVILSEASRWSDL
The experiment can be described thus: Inhibition of Streptococcus agalactiae WB1445 FabK in presence of t-O-NAC and NADH up to 1 min by spectrophotometric analysis. The gist of the method:
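Recombinant His-tagged FabK (20 µL of 150 µg/mL stock) was assayed in 100 µL of 0.1 M ADA-DTT, pH 6.5, against compounds at 128-1 µM, with 10 µL of 4 mM t-O-NAC. Addition of 20 µL of 2 mM NADH started the reaction. Absorbance at 340 nm was read for 1 min. IC50 was estimated from dose-response curves.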

In experiment [6] the test system is Staphylococcus aureus. The experiment in a line: Antibacterial activity against Staphylococcus aureus ATCC 29213 after 24 hrs by two fold serial dilution method. The experiment is classed as functional. The following applies: ATCC 29213, 24 h. A digest of the protocol: (§2)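 Broth two-fold serial dilution per CLSI, in nutrient broth. Inoculum from 24 h cultures at 28 ± 1 °C, adjusted in saline to 1×10^7-2×10^7 cfu/mL, then diluted to 1×10^5-2×10^5 cfu/mL. Test range 256 down to 0.50 µM and lower. Tubes held 24 h at 28 ± 1 °C. MIC read visually. Enrofloxacin and norfloxacin served as standards.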

In experiment [7] the test system is Streptococcus agalactiae. The experiment can be described thus: Antibacterial activity against Streptococcus agalactiae WB1445 after 24 hrs by two fold serial dilution method. The experiment is classed as functional. Conditions: WB1445, 24 h. A digest of the protocol:
as §2

Experiment [8] concerns Flavobacterium columnare. The experiment can be described thus: Antibacterial activity against Flavobacterium columnare FC-G1 after 24 hrs by two fold serial dilution method. The experiment is classed as functional. The following applies: FC-G1, 24 h. A digest of the protocol: as §2
Experiment [9] concerns Streptococcus agalactiae. The experiment can be described thus: Bactericidal activity against Streptococcus agalactiae WB1445 incubated for 24 hrs followed by re-plating on nutrient agar and measured after overnight incubation by two fold serial dilution method. The experiment is classed as functional. Conditions: WB1445, 24 h. The gist of the method: as §1
Experiment [10] deals with Escherichia coli. The experiment in a line: Antibacterial activity against Escherichia coli ATCC 35150 after 24 hrs by two fold serial dilution method. The experiment is classed as functional. The following applies: ATCC 35150, 24 h. A digest of the protocol:
as §2

Converted amounts (≈) assume the structure as drawn.

A word on the MBC: it is the smallest concentration meeting the test's criterion for killing. What is called IC50 is the concentration needed to halve the response being measured. By MIC is commonly meant the smallest concentration in the dilution series that meets the test's criterion for growth inhibition. High values mean a need for much substance, low ones inhibition by little substance. As to `Cc1cn(CCCCCCCCOc2ccc3ccc(=O)oc3c2)cn1`, the MBC in experiment [1] is 8 µM (≈ 2.84 µg/mL); in experiment [3], above 256 µM; in [4] it was 64 µM (≈ 22.7 µg/mL); in [9] it was 16 µM (≈ 5.67 µg/mL). Also, the IC50 in [2] was 117 µM; in experiment [5], 1.75 µM. For the same molecule, the MIC was 8 µM (≈ 2.84 µg/mL) in experiment [6], 4 µM (≈ 1.42 µg/mL) in experiment [7], 4 µM (≈ 1.42 µg/mL) in [8] and above 256 µM in [10].
In the case of `Cc1nccn1CCCCCCCCCCOc1ccc2ccc(=O)oc2c1`, the MBC was 16 µM (≈ 6.12 µg/mL) in experiment [1], above 256 µM in experiment [3], 128 µM (≈ 49 µg/mL) in experiment [4] and 16 µM (≈ 6.12 µg/mL) in experiment [9]. Besides, the figures for the IC50 in experiment [2] and in experiment [5] were 108 µM and 4.21 µM, respectively. In addition, the MIC is 64 µM (≈ 24.5 µg/mL) in experiment [6], 8 µM (≈ 3.06 µg/mL) in experiment [7], 8 µM (≈ 3.06 µg/mL) in experiment [8] and above 256 µM in experiment [10].
As for `Cc1cn(CCCCCCCCCCOc2ccc3ccc(=O)oc3c2)cn1`, the MBC is 16 µM (≈ 6.12 µg/mL) in experiment [1], above 256 µM in experiment [3], 128 µM (≈ 49 µg/mL) in [4] and 16 µM (≈ 6.12 µg/mL) in experiment [9]. Besides, the results for the IC50 in [2] and in experiment [5] were 115 µM and 4.37 µM, respectively. Besides, the minimal inhibitory concentration (MIC) in [6] was 32 µM (≈ 12.2 µg/mL); in experiment [7] it was 8 µM (≈ 3.06 µg/mL); in experiment [8], 16 µM (≈ 6.12 µg/mL); in experiment [10], above 256 µM.
`Cc1cn(CCCCCCOc2ccc3ccc(=O)oc3c2)cn1`: the MBC amounted to 128 µM (≈ 41.8 µg/mL) in experiment [1], 64 µM (≈ 20.9 µg/mL) in experiment [3], 128 µM (≈ 41.8 µg/mL) in experiment [4] and 256 µM (≈ 83.6 µg/mL) in [9]. Further, the IC50 in experiment [2] stood at 1.35 µM; in experiment [5], 3.59 µM. In addition, the minimal inhibitory concentration (MIC) in experiment [6] stood at 32 µM (≈ 10.4 µg/mL); in [7], 128 µM (≈ 41.8 µg/mL); in experiment [8], 32 µM (≈ 10.4 µg/mL); in experiment [10], 16 µM (≈ 5.22 µg/mL).

The values are drawn from ChEMBL document CHEMBL4251599, “Synthesis and biological evaluation of coumarin derivatives containing imidazole skeleton as potential antibacterial agents” (Eur J Med Chem, 2018).
